# Source: PubChem
# IDH1 R132H inh: inhibitors of IDH1 R132H reductase, primary screen, biochemical, plate reader, single point. Isocitrate dehydrogenase [NADP] cytoplasmic (Homo sapiens), O75874. diaphorase/resazurin fluorescence, 60 min. inhibition, % at 10 µM. actives 0.18% (n = 70,000). AID 624101, 2012; in the data active = inhibition above about 34%; inconclusive = no clear call, values can overlap the other calls; inactive = below about 11%;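 note: 0% = DMSO and 100% = no enzyme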
# Target sequence (O75874 whole entry R132H): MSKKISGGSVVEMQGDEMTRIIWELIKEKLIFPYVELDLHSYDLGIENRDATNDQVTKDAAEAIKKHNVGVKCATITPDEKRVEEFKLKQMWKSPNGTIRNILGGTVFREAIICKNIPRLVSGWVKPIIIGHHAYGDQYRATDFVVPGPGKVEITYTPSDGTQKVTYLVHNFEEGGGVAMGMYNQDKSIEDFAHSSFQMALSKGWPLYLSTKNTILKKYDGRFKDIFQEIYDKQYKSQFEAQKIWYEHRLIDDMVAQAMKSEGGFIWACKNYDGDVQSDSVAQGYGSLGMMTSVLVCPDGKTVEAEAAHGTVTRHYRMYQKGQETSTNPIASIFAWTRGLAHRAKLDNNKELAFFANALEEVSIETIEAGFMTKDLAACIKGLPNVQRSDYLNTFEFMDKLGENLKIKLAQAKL
# GASC1 inh: inhibitors of GASC-1 (KDM4C) histone demethylase, primary screen, biochemical, single concentration HTS; Lysine-specific demethylase 4C (Homo sapiens), Q9H3R0; GST-KDM4C 2-372, H3K9me3 peptide, LANCE TR-FRET; inhibition, % at 12.5 µM; actives 0.15% (n = 96,000); AID 720574, 2013;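 active = mean replicate inhibition above about 25%, with at least 55% of replicates also reaching it, limit read from the data, passing the limit was not always enough; inconclusive = only one of those two conditions met; inactive = neither condition met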
#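 Material: GST-tagged GASC-1 (JMJD2C) catalytic fragment, aa 2-372. Input: enzyme final amount 10 nM. Medium: HEPES buffer, pH 7.5, plus ascorbate. Reagent: H3K9me3 peptide substrate, Fe(II), 2-oxoglutarate. Doses: single dose. Times: reaction 30 min RT, detection step 1 h RT. Measured by: LANCE TR-FRET. Evaluation: Fall in 671/618 emission ratio as inhibition.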
# T cruzi growth-1: T. cruzi intracellular proliferation inhibitors, primary screen, cell-based, beta-gal Tulahuen parasites, NIH3T3 host, luminescence; T. cruzi beta-gal in NIH3T3, GalScreen luminescence, 90 h; actives 5.9% (n = 77,000); inhibition, % at 8.34 µM;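 active = mean inhibition above about 93%, with at least 55% of replicates each passing it, limit read from the data, passing the limit was not always enough; inconclusive = only one of those two conditions holds; inactive = neither condition holds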
# T cruzi growth-2: T. cruzi intracellular proliferation inhibitors, confirmation, cell-based, NIH3T3 host, beta-gal parasite, luminescence, cherry-pick; inhibition, % at 8.35 µM; actives 72% (n = 5,600); shares compounds with T cruzi growth-1; T. cruzi beta-gal in NIH3T3, GalScreen luminescence, 90 h; AID 651739, 2012;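 active = mean replicate inhibition above about 95% and at least 55% of replicates individually reaching it, limit read from the data; inconclusive = only one of the two criteria is met; inactive = neither criterion is met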
# T cruzi growth-3: inhibitors of intracellular T. cruzi replication, confirmation, NIH3T3 host cells, beta-gal parasites, cherry-pick, set 2; T. cruzi beta-gal in NIH3T3, GalScreen luminescence, 90 h; actives 21% (n = 5,600); shares compounds with T cruzi growth-1; inhibition, % at 2.09 µM; AID 651740, 2012;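 active = mean inhibition above about 95%, with at least 55% of replicates also reaching it, limit read from the data; inconclusive = meets just one of the two conditions; inactive = meets neither condition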;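 note: plate controls were neutral control median for no effect and positive control median for full effect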
# NIH3T3 tox: cytotoxicity in mouse NIH/3T3 fibroblasts, confirmation, cytotoxicity control for T. cruzi proliferation inhibitor project, cell-based, cherry-pick, single point; shares compounds with T cruzi growth-1; NIH/3T3 viability, CellTiter-Glo ATP luminescence, 90 h; cytotoxicity (signal decrease), % at 8.35 µM; actives 14% (n = 5,600);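 active = mean signal decrease across replicates above about 35% based on untreated-well scatter, with enough replicates individually passing, limit read from the data; inconclusive = no rule stated though some were filed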;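 note: 0% = median of neutral control wells and 100% = median of positive control wells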
# 3T3 cytotox 2: NIH/3T3 fibroblast cytotoxicity, confirmation, cytotoxicity control, cell-based, cherry-pick, single point, set 2; shares compounds with T cruzi growth-1; actives 56% (n = 5,600); inhibition, % at 24.9 µM; AID 651744, 2012; NIH/3T3 viability, CellTiter-Glo ATP luminescence, 90 h;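 active = mean loss of cell viability signal at or above a set limit, and enough replicates individually reaching it; inconclusive = meets only the mean limit or only the replicate share; inactive = meets neither condition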;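 note: 0% = median of neutral control wells and 100% = median of positive control wells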
# * hit, by the source's call; ? = inconclusive; / = no result shown. Shown is part of a subset that was picked to be rich in hits.
SMILES,IDH1 R132H inh,GASC1 inh,T cruzi growth-1,T cruzi growth-2,T cruzi growth-3,NIH3T3 tox,3T3 cytotox 2
C[C@@H]1CCCCO[C@@H](CN(C)S(=O)(=O)c2ccccc2)[C@H](C)CN([C@H](C)CO)C(=O)c2cc(NC(=O)Nc3ccc(C(F)(F)F)cc3)ccc2O1,6,1,86,/,/,/,/
O=C(C1CCOCC1)N1CC[C@@H]2[C@@H](CO)Nc3ccc(-c4cccc(F)c4)cc3[C@@H]21,/,1,58,/,/,/,/
COc1ccc(S(=O)(=O)N(C)C[C@@H]2OCCCC[C@@H](C)Oc3ccc(NS(=O)(=O)c4ccc(F)cc4)cc3C(=O)N([C@H](C)CO)C[C@H]2C)cc1,/,0,101*,111*,67,22,-6
O=C(C1CC1)N1CCCCN2[C@H](CO)[C@H](c3ccc(C#CC4CC4)cc3)[C@H]2C1,/,/,82,/,/,/,/
O=C(C[C@H]1C[C@@H]2c3cc(NC(=O)CC4CC4)ccc3O[C@@H]2[C@@H](CO)O1)NCc1ccc(-c2ccccc2)cc1,0,-1,41,/,/,/,/
COCC(=O)N1CCCCN2[C@H](CO)[C@H](c3ccc(-c4ccc(C)cc4)cc3)[C@@H]2C1,/,-1,91,/,/,/,/
CCCC#Cc1cnc2c(c1)C(=O)N([C@H](C)CO)C[C@H](C)[C@@H](CN(C)C(=O)NCCC)O2,0,0,-12,/,/,/,/
C[C@@H]1CN([C@@H](C)CO)C(=O)c2cc(C#Cc3ccccc3F)cnc2O[C@H]1CN(C)C(=O)Cc1ccccc1,/,0,120*,111*,106*,22,?
COc1ccc(S(=O)(=O)N(C)C[C@@H]2OCc3cnnn3CCCC(=O)N([C@H](C)CO)C[C@H]2C)cc1,/,-1,-35,/,/,/,/
CC(C)C#Cc1ccc2c(c1)O[C@H](CN(C)Cc1ccncc1)[C@@H](C)CN([C@H](C)CO)S2(=O)=O,-1,-3,?,99*,101*,57*,103*
CCC(=O)N(C)C[C@H]1Oc2cc(-c3ccc(C)cc3)ccc2S(=O)(=O)N([C@H](C)CO)C[C@@H]1C,3,0,76,/,/,/,/
CN1C(=O)c2cc(NC(=O)c3cnccn3)ccc2OC[C@@H]2O[C@@H](CC(=O)N[C@@H]3CCN(Cc4ccccc4)C3)CC[C@H]21,/,-1,101*,101*,48,0,-8
CN(C)CC(=O)N1CCCCN2[C@@H](CO)[C@@H](c3ccc(-c4cccnc4)cc3)[C@@H]2C1,/,-1,?,?,30,3,-1
Cc1ccc(S(=O)(=O)Nc2ccc3c(c2)CC(=O)N([C@@H](C)CO)C[C@@H](C)[C@H](CN(C)Cc2ccc4c(c2)OCO4)O3)cc1,0,4,99*,103*,?,9,?
O=S(=O)(Cc1ccccc1)N1CCCCN2[C@H](CO)[C@H](c3ccc(-c4cccnc4)cc3)[C@H]2C1,/,-1,108*,108*,59,2,27*
C[C@H]1CN([C@@H](C)CO)C(=O)c2cc(-c3cncnc3)cnc2O[C@@H]1CN(C)Cc1ccc(Oc2ccccc2)cc1,0,2,/,/,/,/,/
Cc1ccc(S(=O)(=O)Nc2ccc3c(c2)C(=O)N([C@H](C)CO)C[C@H](C)[C@H](CN(C)Cc2ccc4c(c2)OCO4)OCCCC[C@H](C)O3)cc1,-1,-2,63,/,/,/,/
N#C[C@H]1[C@H](c2ccc(C3=CCCC3)cc2)[C@@H](CO)N1c1nc(-c2ccccc2)cs1,/,-5,58,/,/,/,/
C/C=C/c1cnc2c(c1)C(=O)N([C@@H](C)CO)C[C@H](C)[C@H](CN(C)Cc1ccc3c(c1)OCO3)O2,0,-3,/,/,/,/,/
O=C(C[C@@H]1CC[C@@H]2[C@H](COC[C@@H](O)CN2Cc2ccccc2F)O1)N[C@@H]1CCN(Cc2ccccc2)C1,/,1,99*,80,46,-18,-47
CCNC(=O)C[C@H]1CC[C@@H]2[C@H](COC[C@@H](O)CN2C(=O)C2CC2)O1,/,-1,10,/,/,/,/
CCCN(C)C[C@@H]1Oc2cc(C#Cc3ccccc3OC)ccc2S(=O)(=O)N([C@@H](C)CO)C[C@@H]1C,-4,0,50,/,/,/,/
CC(C)NC(=O)N(C)C[C@H]1Oc2ccc(NS(=O)(=O)c3ccc(F)cc3)cc2CC(=O)N([C@H](C)CO)C[C@@H]1C,1,-1,103*,16,49,2,6
C[C@@H]1CN([C@@H](C)CO)C(=O)c2cc(-c3cncnc3)cnc2O[C@H]1CN(C)Cc1ccc(Oc2ccccc2)cc1,/,0,/,/,/,/,/
CO[C@H]1CN(C)C(=O)c2cc(NC(=O)NC(C)C)ccc2OC[C@@H](C)N(C(=O)NC(C)C)C[C@H]1C,0,1,27,/,/,/,/
SMILES,IDH1 R132H inh,GASC1 inh,T cruzi growth-1,T cruzi growth-2,T cruzi growth-3,NIH3T3 tox,3T3 cytotox 2
Cc1ccc(-c2ccc([C@H]3[C@@H](CO)N4CCCCN(C(=O)Nc5cccc(F)c5)C[C@@H]34)cc2)cc1,/,1,94,/,/,/,/
CNC[C@H]1Oc2ncc(C#CC3(O)CCCC3)cc2C(=O)N([C@H](C)CO)C[C@@H]1C,1,0,/,/,/,/,/
CCOC(=O)c1sc2ncn(CC(=O)Nc3ccc(F)c(Cl)c3)c(=O)c2c1C,0,/,/,/,/,/,/
Cc1noc(C)c1S(=O)(=O)Nc1ccc2c(c1)CC(=O)N([C@H](C)CO)C[C@@H](C)[C@@H](CN(C)Cc1ccc(Oc3ccccc3)cc1)O2,4,0,66,/,/,/,/
C[C@H](CO)N1C[C@H](C)[C@H](CN(C)Cc2ccccc2)OCCCC[C@H](C)Oc2ccc(NS(=O)(=O)c3ccc(Cl)cc3)cc2C1=O,/,-1,107*,?,?,?,104*
C[C@@H]1CN([C@H](C)CO)C(=O)c2cc(C#Cc3ccccc3F)cnc2O[C@@H]1CN(C)C,0,-1,98*,85,68,14,?
O=C(Nc1cccc(F)c1)N1CCCCN2[C@H](CO)[C@@H](c3ccc(C#CC4CC4)cc3)[C@@H]2C1,/,-3,110*,106*,104*,23,104*
